# Molecular target: T1, Aminopeptidase N (Sus scrofa, UniProt P15145)
# T1 sequence (P15145 whole entry): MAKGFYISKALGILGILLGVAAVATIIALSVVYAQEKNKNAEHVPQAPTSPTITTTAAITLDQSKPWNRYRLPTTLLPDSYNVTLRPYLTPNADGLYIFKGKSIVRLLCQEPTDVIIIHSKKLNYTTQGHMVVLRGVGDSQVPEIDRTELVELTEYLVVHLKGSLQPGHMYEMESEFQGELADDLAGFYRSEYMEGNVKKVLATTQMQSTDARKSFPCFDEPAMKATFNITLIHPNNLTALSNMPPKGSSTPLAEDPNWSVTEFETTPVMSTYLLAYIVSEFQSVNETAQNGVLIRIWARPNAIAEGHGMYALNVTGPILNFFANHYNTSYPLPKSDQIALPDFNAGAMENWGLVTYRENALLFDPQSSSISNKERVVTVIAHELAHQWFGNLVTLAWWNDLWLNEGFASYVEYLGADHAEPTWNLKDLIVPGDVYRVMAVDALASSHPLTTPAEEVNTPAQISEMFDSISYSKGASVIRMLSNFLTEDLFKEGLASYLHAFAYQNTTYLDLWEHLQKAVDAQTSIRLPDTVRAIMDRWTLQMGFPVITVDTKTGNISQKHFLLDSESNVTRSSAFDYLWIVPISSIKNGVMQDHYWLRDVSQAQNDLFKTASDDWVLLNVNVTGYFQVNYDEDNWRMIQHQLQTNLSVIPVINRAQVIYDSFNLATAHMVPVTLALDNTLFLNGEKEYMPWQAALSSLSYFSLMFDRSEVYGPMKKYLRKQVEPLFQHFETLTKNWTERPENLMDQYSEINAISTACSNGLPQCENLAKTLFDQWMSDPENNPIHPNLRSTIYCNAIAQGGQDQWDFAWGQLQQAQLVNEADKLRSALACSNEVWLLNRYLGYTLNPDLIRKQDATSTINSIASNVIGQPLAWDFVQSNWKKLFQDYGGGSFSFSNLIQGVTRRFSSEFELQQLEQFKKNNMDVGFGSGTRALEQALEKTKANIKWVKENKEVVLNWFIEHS
# Test: Inhibition of microsomal […] aminopeptidase in pig kidney
# Outline: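 Porcine kidney microsomal APN, ammonium sulfate suspension diluted 600-fold in Tris-HCl (25 mM, pH 7.4). Activity compared with enzyme run without inhibitor.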
row,IC50,Structure (SMILES)
1,984 nM,CC(C)CC(C(=O)NO)C(=O)NCCc1ccccc1 (centres undefined)
2,> 10000 nM,O=C(NO)C(Cc1cccc(Oc2ccccc2)c1)C(=O)NCc1ccccc1 (centres undefined)
3,452 nM,CC(C)CC(C(=O)NO)C(=O)N1CCC(Cc2ccccc2)CC1 (centres undefined)
4,3040 nM,CC(C)CC(C(=O)NO)C(=O)NC1CCc2ccccc2C1 (centres undefined)
5,3000 nM,CC(C)CC(C(=O)NO)C(=O)NCc1ccc(F)cc1 (centres undefined)

# Continued, compound first:
row,Structure (SMILES),IC50
1,O=C(NO)C(Cc1ccccc1)C(=O)NCc1ccccc1 (centres undefined),> 10000 nM
2,CC(C)CC(C(=O)NO)C(=O)NCCCc1ccccc1 (centres undefined),528 nM
3,CC(C)CC(C(=O)NO)C(=O)NCc1ccc(Cl)cc1 (centres undefined),2520 nM
4,CC(C)CC(C(=O)NO)C(=O)NCc1ccccc1 (centres undefined),590 nM
5,CC(C)CC(C(=O)NO)C(=O)NCCCCc1ccccc1 (centres undefined),82 nM
6,O=C(NO)C(Cc1ccccc1)C(=O)NCCCCc1ccccc1 (centres undefined),> 10000 nM
7,Cn1c(CC(C(=O)NO)C(=O)NCc2ccccc2)nc2ccccc21 (centres undefined),718 nM
8,O=C(NO)C(Cc1cccc(Oc2ccccc2)c1)C(=O)NCCCCc1ccccc1 (centres undefined),> 10000 nM
9,CC(C)CC(C(=O)NO)C(=O)NCc1cccc(Oc2ccccc2)c1 (centres undefined),443 nM
